Laboratory results taken from ChEMBL document CHEMBL1821643, “Oleanane-type triterpenoids from the leaves and twigs of Fatsia polycarpa” (J Nat Prod, 2011).
Values after ≈ are worked out from the molar mass of the structure shown. Active and inactive are the calls of the source. The rule behind the calls is not given here.

Columns and labels:
Pseudomonas aeruginosa = experiment: Antimicrobial activity against Pseudomonas aeruginosa ATCC 27853 after 24 hrs by broth microdilution method; type: functional, organism-based
How it was run: (§1)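 MIC by broth microdilution per CLSI guidelines. Strains grown on nutrient agar at 37 °C for 24 h. Inoculum prepared in normal saline against a 0.5 McFarland standard, final density 5 × 10^5 cfu/mL. Compounds dissolved in DMSO, then nutrient broth. 2-fold serial dilutions from 128 down to 0.25 μg/mL. Ampicillin column as positive control.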

Helicobacter pylori = experiment: Antimicrobial activity against Helicobacter pylori ATCC 700392; type: functional
[1] = tested on: Salmonella enterica subsp. enterica; experiment: Antimicrobial activity against Salmonella enterica ATCC 13311 after 24 hrs by broth microdilution method; type: functional, organism-based; how it was run: as §1
AGS = experiment: Cytotoxicity against human AGS cells; type: functional, cell-based
[2] = Cytotoxicity against human HepG2(2.2.15) cells after 3 days by MTS assay; type: functional, cell-based; conditions: HepG2 2.2.15, 72 h
How it was run: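 HepG2 2.2.15 cells exposed for 3 days to 2-fold serial dilutions, 1.25–40 μg/mL. Viability read by MTS assay, in triplicate. Expressed as percentage of untreated control. Fluorouracil as positive control.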

Listeria monocytogenes = experiment: Antimicrobial activity against Listeria monocytogenes ATCC 7644 after 24 hrs by broth microdilution method; type: functional, organism-based; how it was run: as §1
Enterococcus faecalis = experiment: Antimicrobial activity against Enterococcus faecalis ATCC 29212 after 24 hrs by broth microdilution method; type: functional, organism-based; how it was run: as §1
Hepatitis B virus [3] = experiment: Antiviral activity against Hepatitis B virus infected in human HepG2(2.2.15) cells assessed as reduction of HBsAg secretion by enzyme immunoassay; type: functional, organism-based
How it was run: (§2)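 HepG2 2.2.15 cells grown in modified Eagle's medium with 10% FBS, no antibiotics, 37 °C, 5% CO2. Confluent cultures treated at nontoxic concentrations in medium with 2% FBS, renewed every 3 days. Medium collected at day 6; HBsAg and HBeAg measured by enzyme immunoassay. Values relative to 0.1% DMSO control. IFN-alpha as positive control.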

Escherichia coli = experiment: Antimicrobial activity against Escherichia coli ATCC 35150 after 24 hrs by broth microdilution method
Hepatitis B virus [4] = experiment: Antiviral activity against Hepatitis B virus infected in human HepG2(2.2.15) cells assessed as reduction of HBeAg secretion by enzyme immunoassay; type: functional, organism-based; how it was run: as §2
Bacillus cereus = experiment: Antimicrobial activity against Bacillus cereus ATCC 9139 after 24 hrs by broth microdilution method; type: functional; conditions: ATCC 9139, 24 h; how it was run: as §1
Staphylococcus aureus = experiment: Antimicrobial activity against Staphylococcus aureus ATCC 29213 after 24 hrs by broth microdilution method; type: functional; conditions: ATCC 29213, 24 h; how it was run: as §1

| SMILES | MIC (Pseudomonas aeruginosa) | MBC (Helicobacter pylori) [µg/mL] | MIC [1] | IC50 (AGS) [µM] | IC50 [2] [µM] | MIC (Listeria monocytogenes) | MIC (Enterococcus faecalis) | inhibition (Hepatitis B virus [3]) | MIC (Escherichia coli) | inhibition (Hepatitis B virus [4]) | MIC (Bacillus cereus) [µg/mL] | MIC (Staphylococcus aureus) [µg/mL] |
| --- | --- | --- | --- | --- | --- | --- | --- | --- | --- | --- | --- | --- |
| CC1(C)CC[C@]2(C(=O)O)CC[C@]3(C)C(=C2C1)C=C[C@@H]1[C@@]2(C)CC[C@@H](O)C(C)(C)[C@@H]2CC[C@]13C | inactive | 128 (≈ 282 µM) | inactive | > 50 | > 50 | inactive | inactive | inactive | inactive | inactive | – | – |
| CC1(C)CC[C@@]23CC[C@]4(C)[C@@](C=C[C@@H]5[C@@]6(C)CC[C@@H](O)C(C)(C)[C@@H]6CC[C@]54C)(OC2=O)[C@@H]3C1 | inactive | > 128 | inactive | 9 | > 50 | inactive | inactive | inactive | inactive | inactive | – | – |
| CC1(C)CC[C@]2(C(=O)O)CC[C@]3(C)C(=C2C1)C=C[C@@H]1[C@@]2(C)CC[C@@H](O)[C@@](C)(CO)[C@@H]2CC[C@]13C [FATSICARPAIN A] | inactive | 64 (≈ 136 µM) | inactive | 10.1 | 18.9 | inactive | inactive | inactive | inactive | inactive | 32 (≈ 68 µM) | – |
| CC1(C)CC[C@]2(C(=O)O)CC[C@]3(C)C(=C2C1)C=C[C@@H]1[C@@]2(C)CC[C@H](OS(=O)(=O)O)C(C)(C)[C@@H]2CC[C@]13C [FATSICARPAIN B] | inactive | 128 (≈ 239 µM) | inactive | > 50 | > 50 | inactive | inactive | inactive | inactive | inactive | – | – |
| CC1(C)CC[C@]2(C(=O)O)CC[C@]3(C)C(=C2C1)C=C[C@@H]1[C@@]2(C)CC[C@@H](O)[C@@](C)(C=O)[C@@H]2CC[C@]13C [FATSICARPAIN C] | inactive | 64 (≈ 137 µM) | inactive | > 50 | 16.7 | inactive | inactive | inactive | inactive | inactive | 32 (≈ 68.3 µM) | 64 (≈ 137 µM) |
| CC1(C)CC[C@]2(C(=O)O)CC[C@]3(C)C(=CC=C4[C@@]5(C)CC[C@@H](O)C(C)(C)[C@@H]5CC[C@]43C)[C@@H]2C1 [FATSICARPAIN D] | inactive | 64 (≈ 141 µM) | inactive | 42.8 | 28.8 | inactive | inactive | inactive | inactive | inactive | 8 (≈ 17.6 µM) | – |
| CC1(C)C=C2[C@H]3C[C@@H](O)[C@@H]4[C@@]5(C)CC[C@@H](O)C(C)(C)[C@@H]5CC[C@@]4(C)[C@]3(C)CC[C@@]2(C(=O)O)CC1 [FATSICARPAIN E] | inactive | 128 (≈ 271 µM) | inactive | 47.6 | > 50 | inactive | inactive | inactive | inactive | inactive | 64 (≈ 135 µM) | – |
| CO[C@@H]1C=C2[C@@H]3CC(C)(C)CC[C@]3(C(=O)O)CC[C@@]2(C)[C@]2(C)CC[C@H]3C(C)(C)[C@H](O)CC[C@]3(C)[C@@H]12 [FATSICARPAIN F] | inactive | 64 (≈ 131 µM) | inactive | > 50 | 23.9 | inactive | inactive | inactive | inactive | inactive | 2 (≈ 4.11 µM) | – |
| CC1(C)CC[C@@]23CC[C@]4(C)[C@@](C=C[C@@H]5[C@@]6(C)CC[C@@H](O)[C@@](C)(CO)[C@@H]6CC[C@]54C)(OC2=O)[C@@H]3C1 [FATSICARPAIN G] | inactive | 64 (≈ 136 µM) | inactive | 33.2 | 29.2 | inactive | inactive | inactive | inactive | inactive | – | – |
